According to ChEMBL document CHEMBL1135578, “Rhodacyanine dyes as antimalarials. 1. Preliminary evaluation of their activity and toxicity” (J Med Chem, 2002):

Assays:
Plasmodium falciparum = assay: In vitro antimalarial activity against chloroquine-sensitive Plasmodium falciparum FCR3; format: functional, organism-based
Summary of the method: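 In vitro growth of chloroquine-sensitive P. falciparum FCR-3 read as EC50; some entries are given as EC70 values (% parasite growth observed) where noted.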

FM3A [1] = assay: Cytotoxicity against mouse mammary tumor FM3A cells representing a model of host; format: functional, cell-based
Summary of the method: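 Growth of mouse mammary tumor FM3A cells, used as a host model, read as EC50; some entries are given as lower-effect ECx values (% growth observed) where noted.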

FM3A [2] = assay: (§1) Selective toxicity- EC50 value of FM3A / EC50 value of Plasmodium falciparum; format: cell-based; details: mouse, fm3a
Summary of the method: (§2)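 Ratio computed as EC50 in FM3A cells divided by EC50 against P. falciparum FCR-3.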

[3] = as §1; format: cell-based; details: mouse, FM3A cells; read-out: Toxicity ratio; summary of the method: as §2

| EC50 (Plasmodium falciparum) | EC50 (Plasmodium falciparum; Plasmodium falciparum) | Structure (SMILES) | EC50 (FM3A [1]; fm3a) | Toxicity ratio (FM3A [2]) | EC50 (FM3A [1]; Mus musculus, FM3A) | selectivity ratio [3] |
| --- | --- | --- | --- | --- | --- | --- |
| > 38 nM |  | C=CCn1c(=O)/c(=C2\Sc3ccccc3N2C)s/c1=C\c1cccc[n+]1C [listing 1 of 2 here] |  |  |  |  |
| 26 nM |  | CCn1c(=O)/c(=C2\Sc3ccccc3N2C)s/c1=C\c1cccc[n+]1C.[Cl-] | 16000 nM | 620 |  |  |
|  | 56 nM | CCn1c(=O)/c(=C2\Sc3ccccc3N2C)s/c1=C\c1cccc(-c2ccccc2)[n+]1C |  |  | 1900 nM | 34 |
|  | 31 nM | CN1/C(=c2\s/c(=C\c3cccc[n+]3C)n(Cc3ccccc3)c2=O)Sc2ccccc21 |  |  | 800 nM | 26 |
| 23 nM |  | CCn1c(=O)/c(=C2\Sc3ccccc3N2C)s/c1=C\c1cccc[n+]1C.Cc1ccc(S(=O)(=O)[O-])cc1 | 11000 nM | 480 |  |  |
|  | 3700 nM | CC[N+]1=C(SC)S/C(=C2/Sc3ccccc3N2C)C1=O |  |  |  |  |
|  | 66 nM | CCn1c(=O)/c(=C2\Sc3cc(C(F)(F)F)ccc3N2C)s/c1=C\c1cccc[n+]1CC |  |  | 4200 nM | 64 |
|  | 4.6 nM | CCn1c(=O)/c(=C2\Sc3ccccc3N2C)s/c1=C\c1ccc2ccccc2[n+]1C |  |  | 580 nM | 130 |
|  | 230 nM | CCn1c(=O)/c(=C2\SCCN2C)s/c1=C\c1cccc[n+]1C |  |  | > 34000 nM | > 150 |
|  | 28 nM | CCn1c(=O)/c(=C2\Sc3ccccc3N2C)s/c1=C\c1cccc[n+]1C |  |  | 14000 nM | 500 |
|  | 45 nM | CN1/C(=c2\s/c(=C\c3cccc[n+]3C)n(C)c2=O)Sc2ccccc21 |  |  | 3800 nM | 84 |
| 22 nM |  | CCn1c(=O)/c(=C2\Sc3ccccc3N2C)s/c1=C\c1cccc[n+]1C.[OH-] | 13000 nM | 590 |  |  |
|  | > 28000 nM | CCN1C(=O)/C(=C2\Sc3ccccc3N2C)SC1=S |  |  |  |  |
|  | 56 nM | CCn1c(=O)/c(=C2\Sc3ccccc3N2C)s/c1=C\c1cc[n+](C)cc1 |  |  | > 24000 nM | > 430 |
|  | 240 nM | CCn1c(=O)/c(=C2\C=Cc3ccccc3N2C)s/c1=C\c1cccc[n+]1C |  |  |  |  |
|  | 70 nM | CCn1c(=O)/c(=C2\Sc3ccccc3N2C)s/c1=C\c1cccc[n+]1CC |  |  | 15000 nM | 210 |

| EC50 (Plasmodium falciparum) | EC50 (Plasmodium falciparum; Plasmodium falciparum) | Structure (SMILES) | EC50 (FM3A [1]; fm3a) | Toxicity ratio (FM3A [2]) | EC50 (FM3A [1]; Mus musculus, FM3A) | selectivity ratio [3] |
| --- | --- | --- | --- | --- | --- | --- |
|  | 680 nM | CCn1c(=O)/c(=C2\Sc3ccccc3N2C)s/c1=C\c1cccc[n+]1CCCCC(=O)O |  |  | > 18000 nM | > 26 |
|  | 14 nM | C=CCn1c(=O)/c(=C2\Sc3ccccc3N2C)s/c1=C\c1cc[n+](C)cc1 |  |  | 6700 nM | 480 |
|  | 240 nM | CN1/C(=C\c2cccc[n+]2C)Sc2ccccc21 |  |  |  |  |
| 12 nM |  | C=CCn1c(=O)/c(=C2\Sc3ccccc3N2C)s/c1=C\c1cccc[n+]1C [listing 2 of 2 here] |  |  | 12000 nM | 1000 |
|  | 50 nM | CN1/C(=c2\s/c(=C\c3cc[n+](C)cc3)n(Cc3ccccc3)c2=O)Sc2ccccc21 |  |  | 810 nM | 16 |
|  | 1500 nM | CC[n+]1ccccc1/C=c1\s/c(=C2/Sc3ccccc3N2C)c(=O)n1CCCCC(=O)O |  |  | > 17000 nM | > 11 |
|  | 43 nM | CCn1c(=O)/c(=C2\Sc3ccc4ccccc4c3N2C)s/c1=C\c1cccc[n+]1CCO |  |  | 5000 nM | 120 |
|  | 7.8 nM | CCn1c(=O)/c(=C2\Sc3ccccc3N2C)s/c1=C\c1cc[n+](C)c2ccccc12 |  |  | 680 nM | 87 |
|  | 520 nM | CCN1C(=O)CS/C1=C\c1sc2ccccc2[n+]1CC |  |  |  |  |
|  | 210 nM | CCn1c(=O)/c(=C2\Sc3ccccc3N2C)s/c1=C\c1cccc[n+]1CCO |  |  | > 17000 nM | > 81 |
|  | 350 nM | CCn1c(=O)/c(=C2\C=CC=CN2C)s/c1=C\c1cccc[n+]1C |  |  |  |  |
|  |  | CCN(CC)CCCC(C)Nc1ccnc2cc(Cl)ccc12 (stereo not given) [CHLOROQUINE] |  |  |  | 1800 |
|  | 17 nM | CN(C)c1ccc2nc3ccc(N(C)C)cc3[s+]c2c1 [METHYLENE BLUE ANHYDROUS] |  |  | 1100 nM | 65 |
|  |  | C=C[C@H]1C[N@@]2CC[C@H]1C[C@H]2[C@H](O)c1ccnc2ccc(OC)cc12 [QUININE] |  |  |  | 910 |
|  | 300 nM | COC(=O)c1ccccc1-c1c2ccc(=N)cc-2oc2cc(N)ccc12 [RHODAMINE123] |  |  | 10000 nM | 33 |
